Test results reported in ChEMBL document CHEMBL5331128, “Alicyclic Ring Size Variation of 4-Phenyl-2-naphthoic Acid Derivatives as P2Y14 Receptor Antagonists” (J Med Chem, 2023).
Calls of active or inactive are those of the source.

Columns and labels:
[1] = Protein binding in mouse plasma assessed as bound fraction; type: ADME, cell-free
[2] = test system: Mus musculus; test: Antiallodynic activity in CCI surgery neuropathic pain Hsd:ICR mouse model assessed as reversal of mechano-allodynia by measuring paw withdrawal threshold at 10 micromol/kg,ip and measured at 0.5 hrs by von frey test; type: functional, organism-based; conditions: dose 10.0 µmol/kg
Method in brief: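 CCI neuropathic pain in adult male Hsd:ICR (CD-1) mice (20–30 g). Single i.p. injection on day 7 after sciatic nerve constriction, at peak pain. Vehicle 10% (Kolliphor HS 15:DMSO 5:95) in saline, 0.2 mL. Paw withdrawal threshold by von Frey filaments on ipsilateral and contralateral hindpaws. Mean ± SD; two-way ANOVA with Dunnett's test versus day 0 and day 7.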

**Q.** For `O=C(O)c1cc(-c2ccc([C@]3(O)[C@@H]4CNC[C@H]3C4)cc2)c2ccc(-c3ccc(C(F)(F)F)cc3)cc2c1`, which PPB [1] is on record?
**A.** 99.86%

**Q.** What about the Activity [2] of the same molecule?
**A.** Active
